Assay results from ChEMBL document CHEMBL5236549, “Discovery of 2-Sulfinyl-Diazabicyclooctane Derivatives, Potential Oral β-Lactamase Inhibitors for Infections Caused by Serine β-Lactamase-Producing Enterobacterales” (J Med Chem, 2021).

Assays:
[1] = Inhibition of bacterial beta-lactamase CMY-2 using nitrocefin as substrate incubated for 20 mins; design: species or system Bacteria
Summary of the method: (§1)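 Nitrocefin hydrolysis read by absorbance. Enzyme titrated to give about 0.2 absorbance change over the no-enzyme control. Enzyme added to nitrocefin (final 50 μg/mL) plus inhibitor, no preincubation, read after 20 min at 35 °C. IC50 is 50% reduction of hydrolysis. N = 1.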

[2] = Total clearance in rat by LC-MS/MS analysis; format: ADME; conditions: in vivo
[3] = Stability of the compound in phosphate buffer at pH 7.0 assessed as parent compound remaining at 40 degreeC measured after 16 hrs; format: physicochemical; conditions: read-out: Stability
Summary of the method: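 Compound held in pH 7.0 phosphate buffer at 40 °C for 16 h; amount remaining reported as %.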

[4] = Inhibition of bacterial beta-lactamase KPC-2 using nitrocefin as substrate incubated for 20 mins; design: species or system Bacteria; summary of the method: as §1
[5] = Inhibition of bacterial beta-lactamase CTX-M-15 using nitrocefin as substrate incubated for 20 mins; design: species or system Bacteria
[6] = system: Klebsiella pneumoniae; assay: Antibacterial activity against Klebsiella pneumoniae ATCC BAA1705 assessed as reduction in bacterial growth by measuring minimum potentiating concentration incubated for 16 to 20 hrs by CLSI based two-fold serial dilution method; conditions: time 16-20 hrs
[7] = system: Klebsiella pneumoniae; assay: Antibacterial activity against Klebsiella pneumoniae ATCC SR201218 assessed as reduction in bacterial growth by measuring minimum […] concentration incubated for 16 to 24 hrs by CLSI based two-fold serial dilution method; format: functional; conditions: time 16-24 hrs
Summary of the method: (§2)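 MPC₁ by broth microdilution: twofold serial dilutions of inhibitor in cation-adjusted Mueller Hinton broth containing ceftibuten at 1 μg/mL. Inoculum about 5 × 10⁴ cfu/well final, set from OD625. Incubation at 35 °C for 16−20 h. […] N = 1.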

[8] = system: Escherichia coli; assay: Antibacterial activity against Escherichia coli ATCC SR34100 assessed as inhibition of bacterial growth incubated for 16 to 20 hrs by CLSI based two-fold serial dilution method
[9] = system: Escherichia coli; assay: Antibacterial activity against Escherichia coli ATCC SR34100 assessed as reduction in bacterial growth by measuring minimum […] concentration incubated for 16 to 24 hrs by CLSI based two-fold serial dilution method; format: functional; conditions: time 16-24 hrs; summary of the method: as §2
[10] = system: Klebsiella pneumoniae; assay: Antibacterial activity against Klebsiella pneumoniae ATCC BAA1705 assessed as inhibition of bacterial growth incubated for 16 to 20 hrs by CLSI based two-fold serial dilution method
[11] = system: Escherichia coli; assay: Antibacterial activity against Escherichia coli ATCC SR09613 assessed as inhibition of bacterial growth incubated for 16 to 20 hrs by CLSI based two-fold serial dilution method
[12] = system: Escherichia coli; assay: Antibacterial activity against Escherichia coli ATCC SR09613 assessed as reduction in bacterial growth by measuring minimum […] concentration incubated for 16 to 24 hrs by CLSI based two-fold serial dilution method; format: functional; conditions: time 16-24 hrs; summary of the method: as §2
[13] = system: Klebsiella pneumoniae; assay: Antibacterial activity against Klebsiella pneumoniae ATCC SR201218 assessed as inhibition of bacterial growth incubated for 16 to 20 hrs by CLSI based two-fold serial dilution method
[14] = Inhibition of bacterial beta-lactamase OXA-48 using nitrocefin as substrate incubated for 20 mins; design: species or system Bacteria; summary of the method: as §1

Row | Compound | IC50 [1] | clearance [2] | remaining at 16 h [3] | IC50 [4] | IC50 [5] | MPC [6] | MPC [7] | MIC [8] | MPC [9] | MIC [10] | MIC [11] | MPC [12] | MIC [13] | IC50 [14]
1 | C[S@@+]([O-])[C@@H]1CC[C@@H]2CN1C(=O)N2OC(F)(F)C(=O)[O-].[Na+] | 0.026 µM | 17.3 L/h/kg | 17% | 0.008 µM | 0.005 µM |  |  |  |  |  |  |  |  | 
2 | CC(=O)NCC[S@@+]([O-])[C@@H]1CC[C@@H]2CN1C(=O)N2O[C@H](F)C(=O)[O-].[Na+] | 0.101 µM |  |  | 0.007 µM | 0.101 µM | 0.25 µg/mL | 8 µg/mL | > 32 mg/L | 0.5 µg/mL | > 32 mg/L | > 32 mg/L | 0.063 µg/mL |  | 
3 | O=C([O-])[C@@H](F)ON1C(=O)N2C[C@H]1CC[C@H]2[S@+]([O-])CCCO.[Na+] | 0.039 µM |  |  | 0.038 µM | 0.01 µM | 0.5 µg/mL | 2 µg/mL | > 32 mg/L | 1 µg/mL | > 32 mg/L | > 32 mg/L | 0.063 µg/mL | > 32 mg/L | 
4 | NC(=O)C[S@@+]([O-])[C@@H]1CC[C@@H]2CN1C(=O)N2O[C@H](F)C(=O)[O-].[Na+] | 0.057 µM |  |  | 0.035 µM | 0.05 µM | 0.063 µg/mL | 4 µg/mL | 32 mg/L | 0.25 µg/mL | 32 mg/L | 32 mg/L | 0.125 µg/mL | > 32 mg/L | 
5 | O=C([O-])[C@@H](F)ON1C(=O)N2C[C@H]1CC[C@H]2[S@+]([O-])C[C@@H](O)CO.[Na+] | 0.052 µM |  |  | 0.056 µM | 0.01 µM | 0.25 µg/mL | 8 µg/mL | > 32 mg/L | 1 µg/mL | > 32 mg/L | > 32 mg/L | 0.125 µg/mL | > 32 mg/L | 
6 | Cc1nnc(C[S@@+]([O-])[C@@H]2CC[C@@H]3CN2C(=O)N3O[C@H](F)C(=O)[O-])o1.[Na+] | 0.036 µM |  |  | 0.016 µM | 0.024 µM | 1 µg/mL | 4 µg/mL | > 32 mg/L | 1 µg/mL | > 32 mg/L | > 32 mg/L | 0.125 µg/mL | > 32 mg/L | 
7 | O=C([O-])[C@@H](F)ON1C(=O)N2C[C@H]1CC[C@H]2[S@+]([O-])Cc1c[nH]cn1.[Na+] | 0.059 µM |  |  | 0.078 µM | 0.008 µM | 1 µg/mL | 4 µg/mL | 32 mg/L | 1 µg/mL | 32 mg/L | > 32 mg/L | 0.125 µg/mL | > 32 mg/L | 
8 | N#CC[S@@+]([O-])[C@@H]1CC[C@@H]2CN1C(=O)N2O[C@H](F)C(=O)[O-].[Na+] | 0.096 µM |  |  | 0.039 µM | 0.007 µM | <0.031 µg/mL | 2 µg/mL | > 32 mg/L | 0.25 µg/mL | > 32 mg/L | 32 mg/L | 0.125 µg/mL | > 32 mg/L | 
9 | Nc1ncc(C[S@@+]([O-])[C@@H]2CC[C@@H]3CN2C(=O)N3O[C@H](F)C(=O)[O-])s1.[Na+] | 0.041 µM |  |  | 0.088 µM | 0.01 µM | 0.25 µg/mL | 4 µg/mL | > 32 mg/L | 1 µg/mL | > 32 mg/L | > 32 mg/L | 0.5 µg/mL | > 32 mg/L | 0.981 µM
10 | NC(=O)/C(C[S@@+]([O-])[C@@H]1CC[C@@H]2CN1C(=O)N2O[C@H](F)C(=O)[O-])=N\O.[Na+] (stereo in doubt) | 0.143 µM |  |  | 0.132 µM | 0.07 µM | 2 µg/mL | 32 µg/mL | > 32 mg/L | 2 µg/mL | > 32 mg/L | > 32 mg/L | 0.25 µg/mL | > 32 mg/L | 
11 | O=C([O-])[C@@H](F)ON1C(=O)N2C[C@H]1CC[C@H]2[S@+]([O-])CF.[Na+] | 0.113 µM |  |  | 0.09 µM | 0.006 µM | 0.5 µg/mL | 2 µg/mL | 32 mg/L | 0.25 µg/mL | 32 mg/L | 32 mg/L | 0.25 µg/mL | > 32 mg/L | 
12 | NCC[S@@+]([O-])[C@@H]1CC[C@@H]2CN1C(=O)N2O[C@H](F)C(=O)O.O=C(O)C(F)(F)F | 0.431 µM |  |  | 0.069 µM | 0.159 µM | <0.031 µg/mL | 4 µg/mL | > 32 mg/L | 0.125 µg/mL | > 32 mg/L | > 32 mg/L | 0.5 µg/mL | > 32 mg/L | 
13 | C[S@+]([O-])[C@@H]1CC[C@@H]2CN1C(=O)N2O[C@H](F)C(=O)[O-].[Na+] | 0.655 µM |  |  | 0.443 µM | 0.445 µM | 0.125 µg/mL | 2 µg/mL | 16 mg/L | 0.125 µg/mL | 32 mg/L | 32 mg/L | 0.5 µg/mL | > 32 mg/L | 32.6 µM
14 | NC(=O)OCC[S@@+]([O-])[C@@H]1CC[C@@H]2CN1C(=O)N2O[C@H](F)C(=O)[O-].[Na+] | 0.064 µM |  |  | 0.027 µM | 0.014 µM | 1 µg/mL | 4 µg/mL | > 32 mg/L | 1 µg/mL | > 32 mg/L | > 32 mg/L | 0.125 µg/mL | > 32 mg/L | 
15 | O=C([O-])[C@@H](F)ON1C(=O)N2C[C@H]1CC[C@H]2[S@+]([O-])CCO.[Na+] | 0.057 µM |  |  | 0.036 µM | 0.016 µM | 1 µg/mL | 2 µg/mL | > 32 mg/L | 0.5 µg/mL |  | > 32 mg/L | 0.125 µg/mL | > 32 mg/L | 
